Assay results reported in ChEMBL document CHEMBL1124994, “New and versatile approaches to the synthesis of CPP-related competitive NMDA antagonists. Preliminary structure-activity relationships and pharmacological evaluation” (J Med Chem, 1990).

Assays:
[1] = target: Glutamate NMDA receptor; assay: Inhibition of N-methyl-D-aspartate glutamate receptor by using [3H]CPP as a radioligand from the rat cortical membranes.; assay type: cell membranes, Membrane
[2] = target: T1, Glutamate NMDA receptor (Rattus norvegicus) (UniProt P35439+Q00959+Q00960+Q00961+Q62645+Q8VHN2+Q9R1M7); assay: Binding affinity for glutamate-stimulated TCP binding site of N-methyl-D-aspartate glutamate receptor from rat brain by using [3H]-TCP as radioligand; ant = antagonist; settings: filed as antagonist
Method in brief: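 Crude synaptic membranes from rat whole brain minus cerebellum and brainstem, stored at -70 °C, treated with 0.01% Triton X-100 in 50 mM Tris-HCl pH 7.6 at 37 °C for 30 min, then washed. Incubated with 15 mg tissue and 1 nM [3H]TCP in 5 mM Tris-HCl pH 8.0 for 1 h at 25 °C. Filtered on PEI-treated filters, counted by scintillation. Nonspecific binding: 100 µM (+)-SKF 10047.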

[3] = target: Glutamate NMDA receptor; assay: Compound was tested for inhibition of [3H]CPP binding from N-methyl-D-aspartate glutamate receptor in the rat cortical membranes.; assay type: cell membranes, Membrane
[4] = target: T1, Glutamate NMDA receptor (Rattus norvegicus); settings: filed as agonist
[5] = target: T1, Glutamate NMDA receptor (Rattus norvegicus); assay: Binding affinity for glutamate-stimulated TCP binding site of N-methyl-D-aspartate glutamate receptor from rat brain by using [3H]TCP as radioligand; Antagonist; settings: filed as antagonist
Method in brief: (§1)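 Rat whole brain minus cerebellum and brain stem; crude synaptic membranes stored at -70 °C, then treated with 0.01% Triton X-100 in 50 mM Tris-HCl pH 7.6 for 30 min at 37 °C and washed three times. Incubation with 15 mg wet tissue and 1 nM [3H]TCP in 5 mM Tris-HCl pH 8.0, 1 h, 25 °C. Filtration through PEI-treated glass-fiber filters, scintillation counting. Nonspecific binding defined with 100 µM (+)-SKF 10047.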

[6] = target: Glutamate NMDA receptor; assay: Compound was tested for inhibition of N-methyl-D-aspartate glutamate receptor by using [3H]CPP as a radioligand from the rat cortical membranes; assay type: cell membranes, Membrane
[7] = target: T1, Glutamate NMDA receptor (Rattus norvegicus); assay: Binding affinity for glutamate-stimulated TCP binding site of N-methyl-D-aspartate glutamate receptor from rat brain by using [3H]TCP as radioligand;Antagonist; settings: filed as antagonist; method in brief: as §1
[8] = target: Glutamate NMDA receptor; assay: Binding affinity was determined by the ability to displace [3H]-CPP from N-methyl-D-aspartate glutamate receptor of rat brain
Method in brief: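 Radioligand displacement of [3H]CPP from rat cortical crude synaptic membranes.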

[9] = target: T1, Glutamate NMDA receptor (Rattus norvegicus); assay: Binding affinity for glutamate-stimulated TCP binding site of N-methyl-D-aspartate glutamate receptor from rat brain by using [3H]TCP as radioligand; Agonist; settings: filed as agonist
Method in brief: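 Rat whole brain minus cerebellum and brainstem, crude synaptic membranes stored at -70 °C; thawed, treated with 0.01% Triton X-100 in 50 mM Tris-HCl pH 7.6 at 37 °C for 30 min, washed ≥3 times. Test agents incubated with 15 mg tissue (wet weight) and [3H]TCP 1 nM in 5 mM Tris-HCl pH 8.0, 1 h, 25 °C. Filtration, scintillation counting; nonspecific binding with 100 μM (+)-SKF 10047.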

CN1CCN(CCCP(=O)(O)O)CC1C(=O)O (stereo not given)
IC50 [1]: 47.7 µM

NC(CCCCCP(=O)(O)O)C(=O)O (stereo not given) [AP-7]
IC50 [1]: 0.76 µM | GSTCP activity [2]: Antagonist

O=C(O)C1CN(c2cccc(P(=O)(O)O)c2)CCN1 (stereo not given)
IC50 [1]: 83 µM

CN[C@H](CC(=O)O)C(=O)O [N-METHYL-D-ASPARTIC ACID (NMDA)]
IC50 [3]: 4.55 µM | GSTCP activity [4]: Agonist

O=C(O)C1CN(CCCCP(=O)(O)O)CCN1 (stereo not given)
IC50 [1]: 48 µM | GSTCP activity [5]: Antagonist

N[C@@H](CCC(=O)O)C(=O)O
GSTCP activity [4]: Agonist

O=C(O)C1CN(CCP(=O)(O)O)CCN1 (stereo not given)
IC50 [1]: 9.8 µM | GSTCP activity [5]: Antagonist

O=C(O)C1CN(c2ccccc2P(=O)(O)O)CCN1 (stereo not given)
IC50 [6]: > 100 µM

O=C(O)C1CN(CCCP(=O)(O)O)CCN1CCCCc1ccccc1 (stereo not given)
IC50 [1]: > 100 µM

CP(=O)(O)CCCN1CCNC(C(=O)O)C1 (stereo not given)
IC50 [1]: 0.78 µM | GSTCP activity [2]: Antagonist

O=C(O)[C@@H]1C[C@H](CP(=O)(O)O)CCN1 [SELFOTEL]
IC50 [1]: 0.065 µM | GSTCP activity [5]: Antagonist

O=C(O)C1CN(CP(=O)(O)O)CCN1 (stereo not given)
IC50 [6]: 0.32 µM | GSTCP activity [5]: Antagonist

O=C(O)CCCN1CCNC(C(=O)O)C1 (stereo not given)
IC50 [1]: 0.85 µM | GSTCP activity [7]: Antagonist

O=C(O)C1CN(CCCP(=O)(O)O)CCN1CCC(c1ccccc1)c1ccccc1 (stereo not given)
IC50 [6]: > 100 µM

O=C(O)C1CN(CCCP(=O)(O)O)CCN1CCCCC(c1ccccc1)c1ccccc1 (stereo not given)
IC50 [1]: > 100 µM

NC(CCCP(=O)(O)O)C(=O)O (stereo not given)
IC50 [8]: 0.29 µM | GSTCP activity [2]: Antagonist

O=C(O)C1CN(C(c2ccccc2)P(=O)(O)O)CCN1 (stereo not given)
IC50 [3]: 13.3 µM | IC50 [1]: 5.8 µM | GSTCP activity [5]: Antagonist

O=C(O)C1CN(Cc2cccc(CP(=O)(O)O)c2)CCN1 (stereo not given)
IC50 [1]: > 100 µM

O=C(O)CN1CCNC(C(=O)O)C1 (stereo not given)
IC50 [1]: 16 µM | GSTCP activity [5]: Antagonist

O=C(O)C1CN(CCCP(=O)(O)O)CCN1 (stereo not given)
IC50 [1]: 0.079 µM | GSTCP activity [9]: Agonist

O=C(O)C1CN(CCCP(=O)(O)O)CCN1CCC=C(c1ccccc1)c1ccccc1 (stereo not given)
IC50 [1]: > 100 µM

O=C(O)c1ccccc1C(=O)N1CCNC(C(=O)O)C1 (stereo not given)
IC50 [1]: > 100 µM
